For assay [1], the target named is T1, Bromodomain-containing protein 4 (Homo sapiens, UniProt O60885). Briefly: Inhibition of BRD4 bromodomain-1 (unknown origin) by europium based LANCE TR-FRET assay. For orientation: Time-resolved FRET reads energy transfer from a long-lived donor to a nearby acceptor.
The target of assay [2] is T1, Bromodomain-containing protein 4. Nature of the assay: Inhibition of BRD4 bromodomain-1 (unknown origin) at 300 uM by europium based LANCE TR-FRET assay. The essentials: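 Run with a commercial BRD4 bromodomain 1 TR-FRET assay kit, read out as europium-based LANCE time-resolved fluorescence resonance energy transfer.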
The target is the same in assay [3]. The settings on record: at 100 µM.

The source made the active and inactive calls. The rule behind the calls is not given here. A value given as a limit tells only on which side of the number the result lay.

As to `COc1ccc(C(=O)Nc2ncnc3[nH]cnc23)cc1`, in assay [1], the IC50 (as a rule, the concentration needed to halve the response being measured) turned out to be 34.5 µM. Turning to `O=C(Nc1ncnc2[nH]cnc12)c1ccc(Br)cc1`, the inhibition – broadly, the percentage by which the read-out fell short of the control – is < 50% in assay [2] and 36.7% in assay [3]. Turning to `Cc1ccccc1C(=O)Nc1ncnc2[nH]cnc12`, the inhibition in assay [2] was < 50%; in assay [3], 40.4%. On to `O=C(Nc1ncnc2[nH]cnc12)c1cccc(Br)c1`, for which the inhibition in assay [2] is < 50%; in assay [3] it was 44.5%.

As for `COc1cccc(OC)c1C(=O)Nc1ncnc2[nH]cnc12`, the results for the inhibition in assay [2] and in assay [3] were < 50% and 11.5%, respectively. Consider `Cn1cnc2c(NC(=O)c3ccccc3)ncnc21`, for which the inhibition is < 50% in assay [2] and 3.7% in assay [3].

The compound `COc1ccccc1C(=O)Nc1ncnc2[nH]cnc12` had an IC50 in assay [1] of 16 µM. Still for that read-out and setting: the same measure for `CCCOc1ccccc1C(=O)Nc1ncnc2[nH]cnc12`: 20 µM. Regarding `c1ccc(CNc2ncnc3[nH]cnc23)cc1`, in assay [3], the inhibition entry is “inactive”. Still for that read-out and setting: the value for `C/C(=C\CNc1ncnc2[nH]cnc12)CO` was “inactive”.

`COc1cccc(C(=O)Nc2ncnc3[nH]cnc23)c1OC`: 78.6 µM corresponded to half-maximal inhibition in assay [1] (IC50).

Consider `Cc1noc(C)c1N1C(=O)c2ccccc2C1=O`, for which the inhibition result in assay [3] was “inactive”. With `O=C(c1ccccc1)N(C(=O)c1ccccc1)c1ccncn1`, the inhibition in assay [2] was < 50%; in assay [3], 11%. Regarding `O=C(Nc1ncnc2nc[nH]c12)c1ccccc1`, half-maximal inhibition in assay [1] (IC50) was put at 34.2 µM. Turning to `O=C(Nc1ccncn1)c1ccccc1`, the figures for the inhibition in assay [2] and in assay [3] were < 50% and 5.8%, respectively. For `Cc1n[nH]c(C)c1CN1C(=O)c2ccccc2C1=O`, the inhibition result in assay [3] was “inactive”.

For the compound `O=C(Nc1cccc2ncccc12)c1ccccc1`, the inhibition is < 50% in assay [2] and 16.4% in assay [3].

With `O=C(Nc1cccc2[nH]cnc12)c1ccccc1`, the inhibition in assay [2] is < 50%; in assay [3], 4.8%. The matching figures for `O=C(Nc1cccc2c1ncn2C(=O)c1ccccc1)c1ccccc1`: < 50% and 7.2%. Take `CSc1ccccc1C(=O)Nc1ncnc2[nH]cnc12`: the IC50 in assay [1] was 29.7 µM. Same read-out and setting: the value for `COc1ccc(OC)c(C(=O)Nc2ncnc3[nH]cnc23)c1` was 7.2 µM. For the compound `COc1cccc(C(=O)Nc2ncnc3[nH]cnc23)c1`, the half-maximal inhibitory concentration (IC50) in assay [1] was found to be 63 µM. Compound `COc1ccc(C(=O)Nc2ncnc3[nH]cnc23)cc1OC` had a half-inhibitory concentration (IC50) in assay [1] of 7.8 µM. Still for that read-out and setting: the same measure for `COc1cc(OC)c(C(=O)Nc2ncnc3[nH]cnc23)cc1OC`: 0.427 µM. `COc1ccc(C(=O)Nc2ncnc3[nH]cnc23)c(OC)c1`: the inhibition in assay [2] was < 50%; in assay [3], 40.8%. On to `COc1cc(OC)cc(C(=O)Nc2ncnc3[nH]cnc23)c1`, for which the half-maximal inhibitory concentration (IC50) in assay [1] worked out at 17.9 µM. In the case of `O=C1CCC(N2C(=O)c3ccccc3C2=O)C(=O)N1` (stereo unspecified), the inhibition entry in assay [3] was “inactive”. Take `O=C(Nc1ncnc2[nH]cnc12)c1ccccc1Br`: the inhibition was < 50% in assay [2] and 39% in assay [3].

Compound `CN(C)c1ccccc1C(=O)Nc1ncnc2[nH]cnc12` gave an IC50 in assay [1] of 5.6 µM.
